Rows were chosen to be rich in hits. Some 12% of all compounds tested hit in one or more screens of this group.
Dynein transport – inhibitors of GR-EGFP nuclear translocation, primary screen, dynein cargo transport inhibitor project, imaging, high-content, 3617.4 mouse cells; test concentration mostly 20 µM; stimulated with dexamethasone, 1 µM; active compounds read low; z-score, hits read low; 220,000 compounds, 0.47% hits; AID 1381, 2008;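 active = plate z-score of nuclear minus cytoplasmic receptor signal below a set negative limit, without overly bright fluorescence or cell loss, cut at about -3.5 in these data, passing the limit was not always enough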;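 also: z-score of nuclear minus cytoplasmic ring GR-EGFP intensity difference per well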
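medium = tetracycline-free induction medium containing charcoal-stripped FBS | also added = 1.0 µM final dexamethasone stimulus | schedule = 48 h induction, 1 h compound, 30 min dex at 37 °C | technique = fixed, Hoechst-stained cells imaged at 10x for EGFP | measure = GR-EGFP nuclear translocation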
L major viab – Leishmania major promastigote growth inhibition, primary screen; Leishmania major promastigotes, resazurin fluorescence viability; inhibition, % at 10 µM; 200,000 compounds, 9% hits; AID 1063, 2008; in the data active = inhibition above about 50%;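 also: promastigotes grown with compound for 44 hours at 28 °C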
MT stabilizer – microtubule stabilizers in HeLa cells, primary screen, imaging, high-content imaging; 200,000 compounds, 0.83% hits; HeLa tubulin immunostaining HCS, 24 h; share of cells brighter than vehicle mean+2SD; % tubulin-high responders, % at 10 µM;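 active = plate Z-score above 3 for both tubulin-high and condensed-nucleus cell shares, with cell loss under 80%, at 10 µM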;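 also: anti alpha tubulin signal scored within the nucleus-defined area of each cell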
CHOP inhibitor – inhibitors of CHOP promoter induction, primary screen, cell-based, unfolded protein response, luciferase reporter. inhibition, % at 10 µM. 220,000 compounds, 3.8% hits. CHO-K1 CHOP-promoter luciferase, tunicamycin-induced, 15-18 h;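 active = compounds that reduced the stress-induced luciferase reporter signal by more than about 70% of percent inhibition, limit read from the data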;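 also: 0% = tunicamycin plus vehicle and 100% = wells without tunicamycin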
Autophagy mod – autophagy modulators in MEF cells, primary screen, imaging, high-content, MEF GFP-LC3; MEF GFP-LC3 puncta imaging; test concentration mostly 10 µM; calls only at 10 µM (by protocol); 190,000 compounds, 0.98% hits; AID 463193, 2010;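 active = percentage of spot-positive cells more than 3 SD above its plate mean, without a fluorescence outlier flag or 80% toxicity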;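 also: spot-positive cell cutoff set from DMSO-treated cells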
bCat nuc transl – modulators of beta-catenin nuclear translocation, primary screen, imaging, HeLa cells, immunofluorescence, high-content; 190,000 compounds, 0.3% hits; nuclear translocation activity, % at 5 µM;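 active = nuclear translocation activity above 50% at 5 µM, with a well cell count of 50 or more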;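 also: per-cell ratio of nuclear to cytoplasmic median beta-catenin stain intensity; plate controls were DMSO negative control for no effect and GSK-3 inhibitor IX positive control for full effect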
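assay system = human HeLa cells, endogenous beta-catenin | times = compound treatment 24 h, 37°C, 5% CO2 | detection = Anti-beta-catenin immunofluorescence on PFA-fixed, Triton-permeabilized cells, DAPI nuclei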
CHOP confirm – retest of CHOP induction inhibitors, confirmation, cell-based. shares compounds with CHOP inhibitor. CHO-CHOP promoter luciferase reporter, tunicamycin-induced, luminescence. inhibition, % at 10 µM. 2,100 compounds, 45% hits;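 active = mean of three repeat readings of reporter signal inhibition above a set limit, cut at about 70% in these data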;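 also: 0% = tunicamycin plus vehicle and 100% = wells lacking tunicamycin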
Starred values were filed as active, the others as inactive; i = inactive; . = no result given; + = active, no number.

SMILES	Dynein transport	L major viab	MT stabilizer	CHOP inhibitor	Autophagy mod	bCat nuc transl	CHOP confirm
Cc1cccc(N2C(=O)C(Oc3ccc(Cl)cc3Cl)C2C(=O)O)c1C (stereo unspecified)	0.179	-6.2	2.2	19.8	i	0.6	.
Cc1ccc(C2=CC(C)(c3ccc(C)cc3)Nc3nc(C(F)(F)F)nn32)cc1 (stereo unspecified)	1.13	38.6	3.6	9.6	i	-0.1	.
CCC(=O)NC(c1cccc([N+](=O)[O-])c1)c1c(O)ccc2ccccc12 (stereo unspecified)	1.35	6.3	2.0	7.1	i	-1.2	.
Brc1ccc(CSc2nnc(Cc3c[nH]c4ccccc34)o2)cc1	-0.426	-1.4	3.3	103.5*	i	-5.8	12.2
Cc1cccc2c1NC(=O)/C2=C\C(=O)c1cccs1	0.193	100.4*	2.1	110.2*	i	-3.0	-47.9
Cc1cc(C(=O)N/N=C/c2cc(Br)ccc2OC(=O)c2ccccc2Cl)n[nH]1	-0.485	98.3*	1.2	99.2*	i	2.6	33.7
Oc1ccc2ccccc2c1CN1CCN(c2ccccc2F)CC1	2.55	7.0	3.6	65.0	.	-0.8	.
Cc1cccc(N2CCN(C(=S)Nc3ccc4nc(N5CCN(C)CC5)cc(C)c4c3)CC2C)c1 (stereo unspecified)	-0.459	97.7*	4.1	106.3*	i	-0.1	-14.5
Cc1ccc(/C=N/NS(=O)(=O)c2ccccc2)o1	0.962	-0.3	3.2	20.3	i	-0.3	.
CC(=O)Oc1ccc2c(c1)O/C(=C\c1ccncc1)C2=O	-0.813	.	.	13.6	.	0.7	.
CCOC(=O)NN1C(=O)c2ccccc2NC1c1ccc(OC)c(OC)c1 (stereo unspecified)	-1.59	-5.6	1.5	26.3	i	-0.7	.
O=C(N/N=C/c1c[nH]c2ccccc12)C1CC1c1ccccc1 (stereo unspecified)	-0.863	-2.0	2.5	41.9	i	-2.4	.
Cc1ccc(NC(=O)NC(=O)CN2C(=O)NC3(CCCCCCC3)C2=O)c(C)c1	1.21	1.3	2.0	105.0*	i	0.0	90.9*
CNc1oc(-c2ccc(C)cc2)nc1P(=O)(c1ccccc1)c1ccccc1	-0.552	21.8	2.3	106.6*	i	-2.9	42.8
CC1CCCN(S(=O)(=O)c2ccc(C(=O)Nc3nnc(-c4ccccc4Cl)o3)cc2)C1 (stereo unspecified)	-0.577	100.3*	3.0	98.4*	i	-0.4	34.5
Cc1nc(NC(=O)CSc2nc3cccnc3n2Cc2ccccc2)sc1C	-0.658	3.0	1.8	103.7*	i	-2.5	91.4*
COc1cc(OC)c(/C=N/NC(=O)c2ccc(NC(C)=O)cc2)cc1Br	-0.322	-1.4	2.9	104.0*	i	-3.7	-8.6
Cn1c(=O)c(-c2cc(=O)[nH][nH]2)c(O)c2ccccc21	0.879	1.1	1.3	-13.2	i	-3.6	.
CCOc1cc(CNCCSc2nnnn2C)cc(Br)c1OCc1ccccc1	1.34	18.7	2.4	42.4	i	5.6	.
CN(C)c1ccc(Sc2nnc(NC(=O)Nc3ccc(Cl)cc3Cl)s2)cc1	-0.0354	-15.1	3.7	99.8*	i	-0.1	35.9
CS(=O)(=O)c1nc(-c2cccs2)cc(C(F)(F)F)n1	0.547	36.6	1.1	110.9*	+	-1.9	120.1*
Cc1ccc2nc(-c3ccc(NC(=O)CSc4ccccc4)cc3)[nH]c2c1	0.521	23.8	2.3	103.1*	i	0.5	-26.1
Cc1ccc(NC(=O)c2ccc3ccccc3n2)cc1S(=O)(=O)N1CCOCC1	1.1	-9.0	2.4	13.7	i	0.0	.
O=C(CCSc1ccc(Cl)cc1)Nc1cccnc1	-0.251	5.3	2.3	17.4	i	-0.2	.
CCC(C)C1=CC(=Nc2c(C)n(C)n(-c3ccccc3)c2=O)C=C(C(C)CC)C1=O (stereo unspecified)	-0.563	-1.9	2.6	63.9	i	-3.5	.
C=CCc1cccc(CNc2nc3ccccc3n2C(C)C)c1O	2.19	48.3	6.7	107.7*	i	-7.3	43.4
Cc1ccc2[nH]c(=O)c3cc(C(=O)N(C)c4ccccc4C)sc3c2c1	1.57	.	.	101.2*	.	2.2	2.0
